# Test results from ChEMBL document CHEMBL3297658, “Potent fluorinated agelastatin analogues for chronic lymphocytic leukemia: design, synthesis, and pharmacokinetic studies” (J Med Chem, 2014).
# How the values were obtained:
# Liver = assay: Metabolic stability in mouse liver microsomes at 100 uM measured after 1 hr by LC/MS analysis in presence of 1 mM NADPH; type: ADME
# Method in brief: (§1)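 Microsomes (final protein 5 mg/mL, mouse or human) in 0.1 M sodium phosphate pH 7.4 with compound at 100 μM final (DMSO <1%). Preincubated 5 min at 37 °C, started with NADPH (1 mM final), run 60 min at 37 °C with agitation. Stopped with MeOH and centrifuged; supernatant analysed by LCMS. Controls: zero time, no NADPH, heat-inactivated microsomes, and 7-ethoxycoumarin as CYP substrate.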
# [1] = Antitumor activity against CLL1 cells isolated from CLL patient assessed as cell viability after 48 hrs by FACS analysis; type: functional, cell-based; details: Homo sapiens
# Method in brief: (§2)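 Primary CLL patient cells or JVM-2 line cultured 48 h (37 °C, 5% CO2) in RPMI + 10% FBS with graded compound. Stained 30 min at 37 °C with 40 nM DiOC6 and 10 μg/mL PI, then flow cytometry (525 nm DiOC6, 600 nm PI). Viability = % DiOC6+/PI− relative to untreated or vehicle control. EC50 and SE fitted from dose–response curves.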
# HeLa = assay: Antitumor activity against human HeLa cells assessed as cell viability by MTT assay; type: functional, cell-based
# Method in brief: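 Adherent HeLa cells exposed to compound, then medium replaced with 0.5 mg/mL MTT in phenol-red-free RPMI and incubated overnight at 37 °C. Lysed with 15% SDS/0.015 M HCl and OD read at 570 nm once formazan dissolved. EC50 and SE derived from dose–response curves.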
# [2] = Antitumor activity against CLL2 cells isolated from CLL patient assessed as cell viability after 48 hrs by FACS analysis; type: functional, cell-based, Homo sapiens; details: Homo sapiens, CLL2, 48 h; method in brief: as §2
# Liver microsome = assay: Metabolic stability in human liver microsomes at 100 uM measured after 1 hr by LC/MS analysis in presence of 1 mM NADPH; type: ADME; method in brief: as §1
# [3] = Antitumor activity against human JVM2 cells assessed as cell viability after 48 hrs by FACS analysis; type: functional, cell-based; details: JVM-2, 48 h; method in brief: as §2
# [4] = Antitumor activity against CLL4 cells isolated from CLL patient assessed as cell viability after 48 hrs by FACS analysis; type: functional, cell-based; details: Homo sapiens; method in brief: as §2
# [5] = Antitumor activity against CLL6 cells isolated from CLL patient assessed as cell viability after 48 hrs by FACS analysis; type: functional, cell-based; details: Homo sapiens, CLL6, 48 h; method in brief: as §2
# [6] = Antitumor activity against CLL3 cells isolated from CLL patient assessed as cell viability after 48 hrs by FACS analysis; type: functional, cell-based; details: Homo sapiens; method in brief: as §2
# [7] = Antitumor activity against CLL5 cells isolated from CLL patient assessed as cell viability after 48 hrs by FACS analysis; type: functional, cell-based; details: Homo sapiens; method in brief: as §2
# [8] = Drug recovery in BALB/c mouse serum at 50 uM after 24 hrs by LC-MS method; type: ADME, cell-free; details: read-out: Drug recovery
# Method in brief: (§3)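 Compound added to pooled female BALB/c mouse plasma or serum, or to human AB serum, at 50 μM final (1% DMSO) and incubated at 37 °C with gentle agitation. Aliquots taken at 0, 0.5, 1, 2, 8, 18 and 24 h, proteins precipitated with CH3CN, spun at 3000g for 10 min, supernatant analysed by LCMS. Run in triplicate.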
# [9] = Tmax in BALB/c mouse plasma at 5 mg/kg, ip administered as single dose by LC/MS analysis; type: ADME, organism-based; parameters: dose 5 mg/kg, route intraperitoneal
# Method in brief: (§4)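 Female BALB/c mice dosed at 6 weeks of age with a single intraperitoneal dose of 2.5 or 5.0 mg/kg, n = 4. Tail-vein blood taken at set times and stored at -80 °C. Samples precipitated with CH3CN, spun at 3000g for 10 min, concentrated, reconstituted in 1:1 CH3CN/H2O and quantified by LCMS. PK parameters derived from the concentration–time curves.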
# [10] = AUC in BALB/c mouse plasma at 2.5 mg/kg, ip administered as single dose by LC/MS analysis; type: ADME, organism-based; parameters: dose 2.5 mg/kg, route intraperitoneal; method in brief: as §4
# [11] = AUC in BALB/c mouse plasma at 5 mg/kg, ip administered as single dose by LC/MS analysis; type: ADME, organism-based; parameters: dose 5 mg/kg, route intraperitoneal; method in brief: as §4
# [12] = Cmax in BALB/c mouse plasma at 2.5 mg/kg, ip administered as single dose by LC/MS analysis; type: ADME, organism-based; parameters: dose 2.5 mg/kg, route intraperitoneal; method in brief: as §4
# [13] = Drug recovery in BALB/c mouse plasma at 50 uM after 24 hrs by LC-MS method; type: ADME, cell-free; details: read-out: Drug recovery; method in brief: as §3
# Serum [14] = assay: Protein binding in BALB/c mouse serum at 50 uM after 1 to 24 hrs by LC-MS method; type: ADME; method in brief: as §3
# [15] = Lipophilicity, log P of compound at 25 degC; type: physicochemical; details: octanol/water
# [16] = Solubility of compound in water at 25 degC; type: physicochemical; details: buffer
# [17] = Half life in BALB/c mouse plasma at 5 mg/kg, ip administered as single dose by LC/MS analysis; type: ADME, organism-based; parameters: dose 5 mg/kg, route intraperitoneal; method in brief: as §4
# [18] = Drug recovery in human AB serum at 50 uM after 24 hrs by LC-MS method; type: ADME, cell-free; details: read-out: Drug recovery; method in brief: as §3
# [19] = Tmax in BALB/c mouse plasma at 2.5 mg/kg, ip administered as single dose by LC/MS analysis; type: ADME, organism-based; parameters: dose 2.5 mg/kg, route intraperitoneal; method in brief: as §4
# Serum [20] = assay: Protein binding in human AB serum at 50 uM after 1 to 24 hrs by LC-MS method; type: ADME; method in brief: as §3
# [21] = Half life in BALB/c mouse plasma at 2.5 mg/kg, ip administered as single dose by LC/MS analysis; type: ADME, organism-based; parameters: dose 2.5 mg/kg, route intraperitoneal; details: BALB/c, plasma; method in brief: as §4
# Plasma = assay: Protein binding in BALB/c mouse plasma at 50 uM after 1 to 24 hrs by LC-MS method; type: ADME, cell-free; method in brief: as §3
# [22] = Cmax in BALB/c mouse plasma at 5 mg/kg, ip administered as single dose by LC/MS analysis; type: ADME, organism-based; parameters: dose 5 mg/kg, route intraperitoneal; method in brief: as §4
EC50 (HeLa) [µM],SMILES,EC50 [1] [µM],EC50 [2] [µM],EC50 [3] [µM],EC50 [4] [µM],EC50 [5] [µM],EC50 [6] [µM],EC50 [7] [µM],also measured
61.5,CN1C(=O)N[C@H]2[C@@H]3NC(=O)c4cccn4[C@@H]3C[C@]21O,541,3.9,120,,,,,Stability (Liver): Stable; Stability (Liver microsome): Stable
3.4,CN1C(=O)N[C@H]2[C@@H]3NC(=O)c4ccc(C#N)n4[C@@H]3C[C@]21O,11.1,0.71,38,8.41,0.84,8.37,4.79,
,CN1C(=O)N[C@H]2[C@@H]3NC(=O)c4cc(Br)c(Br)n4[C@@H]3C[C@]21O,26.3,4.46,3.53,,,,,
,CN1C(=O)N[C@H]2[C@@H]3NC(=O)c4cc(Br)cn4[C@@H]3C[C@]21O,19.4,9.22,71.5,,,,,
0.6,CN1C(=O)N[C@H]2[C@@H]3NC(=O)c4cc(Cl)c(Cl)n4[C@@H]3C[C@]21O,1.56,0.52,0.28,4.42,7.5,0.98,2.02,
,CN1C(=O)N[C@H]2[C@@H]3NC(=O)c4cc(Cl)cn4[C@@H]3C[C@]21O,35.9,6.05,5.33,,,,,
1.18,CN1C(=O)N[C@H]2[C@@H]3NC(=O)c4ccc(I)n4[C@@H]3C[C@]21O,5.96,0.73,2.62,3.04,12.9,6.61,3.06,
262,CN1C(=O)N[C@H]2[C@@H]3NC(=O)c4cc(I)c(I)n4[C@@H]3C[C@]21O,26.4,96,49,,,,,
0.061,CN1C(=O)N[C@H]2[C@@H]3NC(=O)c4cc(I)cn4[C@@H]3C[C@]21O,25.5,94.9,222,,,,,
0.15,CN1C(=O)N[C@H]2[C@@H]3NC(=O)c4ccc(C(F)(F)F)n4[C@@H]3C[C@]21O,0.43,0.064,0.66,0.33,0.65,3.04,28.4,"remaining at 24 h, 50 µM [8]: 65%; Stability (Liver): Stable; Tmax [9]: 30 min; AUC [10]: 12.9 µM·h; AUC [11]: 6.51 µM·h; Cmax [12]: 4.18 µM; remaining at 24 h, 50 µM [13]: 65%; PB (Serum [14]): Not Active; logP [15]: 0.78; solubility [16]: 300 µg/mL; half-life [17]: 45 min; remaining at 24 h, 50 µM [18]: 65%; Tmax [19]: 15 min; PB (Serum [20]): Not Active; Stability (Liver microsome): Stable; half-life [21]: 72 min; PPB (Plasma): Not Active; Cmax [22]: 3.25 µM"

SMILES,EC50 (HeLa) [µM],EC50 [1] [µM],EC50 [2] [µM],EC50 [3] [µM],EC50 [4] [µM],EC50 [5] [µM],EC50 [6] [µM],EC50 [7] [µM],also measured
CN1C(=O)N[C@H]2[C@@H]3NC(=O)c4ccc(Cl)n4[C@@H]3C[C@]21O,0.63,0.95,0.32,0.2,1.98,2.2,3.8,0.34,
